# Rows were chosen to be rich in hits. Some 2.6% of all compounds tested hit in one or more screens of this group.
# PHOSPHO1 block = inhibitors of human PHOSPHO1 phosphatase; Q8TCT1; recombinant PHOSPHO1, absorbance phosphatase assay; inhibition, % at 13.3 µM; 290,000 tested, 1.1% active; in the data active means inhibition above about 60%
# IMP-1 inh-1 = blocks Pseudomonas aeruginosa IMP-1 metallo-beta-lactamase | AID 1556 | 290,000 tested, 0.45% active | purified IMP-1, nitrocefin hydrolysis, epi-absorbance fluorescence | inhibition, % at 5.6 µM;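 active means inhibition above the mean plus 3 SD of all compounds in the same screening run, cut at about 4.5% in these data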
#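 Assay system: purified IMP-1; Quantity: IMP-1 0.2 nM before substrate addition; Medium: HEPES buffer pH 7.1 with ZnSO4 and Brij 35; Incubation: 15 min enzyme–compound preincubation, then 25 min nitrocefin reaction, 25 °C; Signal: fluorescence quenching readout, ex 480/em 530 nm; Controls: DMSO with and without IMP-1; Repeats: singlicate testing.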
# ASAP1 inh = blocks human ASAP1-stimulated Arf1 GTP hydrolysis; Q9ULH1; GDP FP detection; inhibition, % at 16.5 µM; 360,000 tested, 0.19% active; in the data active means inhibition above about 25%
# Target sequence (Q9ULH1 325-724 limits assumed): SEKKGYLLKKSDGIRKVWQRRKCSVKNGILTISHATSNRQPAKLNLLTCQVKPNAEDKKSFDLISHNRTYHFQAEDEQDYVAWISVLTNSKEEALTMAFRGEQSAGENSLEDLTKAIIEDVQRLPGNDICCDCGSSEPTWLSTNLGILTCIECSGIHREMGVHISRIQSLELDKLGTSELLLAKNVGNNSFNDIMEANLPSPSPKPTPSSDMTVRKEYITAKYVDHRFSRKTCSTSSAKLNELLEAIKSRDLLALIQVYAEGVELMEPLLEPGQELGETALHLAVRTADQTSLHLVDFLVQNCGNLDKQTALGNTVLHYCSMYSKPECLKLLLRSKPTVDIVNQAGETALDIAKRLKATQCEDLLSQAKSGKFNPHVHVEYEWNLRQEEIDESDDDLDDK
# ARFGAP1 inh = inhibitors of rat ARFGAP1; Arfgap1-stimulated ARF1 GTP hydrolysis, GDP FP detection; inhibition, % at 16.5 µM; 360,000 tested, 0.26% active;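 active means inhibition above a per-plate limit, mean inhibition of low control wells plus 3 SD, cut at about 25% in these data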
# Target sequence (Q62848 1-136 limits assumed): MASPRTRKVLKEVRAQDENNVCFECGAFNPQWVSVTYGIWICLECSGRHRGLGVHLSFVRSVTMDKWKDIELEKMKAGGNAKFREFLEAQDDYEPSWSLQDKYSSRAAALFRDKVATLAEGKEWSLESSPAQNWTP
#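 Assay system: purified rat His6-Arfgap1 residues 1-136 (GAP domain); Reagent: human Δ17 ARF1 bound to GTP; Dosing: 16.5 µM single point, 1.26% DMSO; Times: GTP hydrolysis reaction 2 h at 25 °C; Signal: FP, GDP Alexa 633 tracer displaced from anti-GDP antibody, 620/688 nm; Measure: % inhibition from polarization.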
# VIM-2 inhibitor = inhibitors of Pseudomonas aeruginosa VIM-2 metallo-beta-lactamase; purified VIM-2, nitrocefin hydrolysis, epi-absorbance fluorescence; inhibition, % at 5.6 µM; 290,000 tested, 0.89% active; AID 1527;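 active means inhibition above the mean of all tested compounds plus 3 SD, cutoff set per screening run, cut at about 7.5% in these data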;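 further: red hydrolysis product quenches plate fluorescence so inhibitors raise well fluorescence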
# Calb FLC = affects C. albicans growth with fluconazole; growth inhibition, % (concentration not given with the values); C. albicans CaCi-2 (fluconazole-resistant clinical isolate) + fluconazole, Alamar Blue growth, 48 h; 300,000 tested, 0.57% active;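 active means growth inhibition above about 58% in most replicates, limit read from the data, passing the limit was not always enough; inconclusive means exactly half the replicates above a set limit; inactive means most replicates below a set limit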;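 further: all wells also contain fluconazole at 8 µg/ml as a sub-toxic cotreatment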
# IMP-1 inh-2 = blocks IMP-1 metallo-beta-lactamase in VIM-2 selectivity screen; shares compounds with VIM-2 inhibitor; purified IMP-1, nitrocefin hydrolysis, epi-absorbance fluorescence; 1,300 tested, under 10 active; inhibition, % at 5.6 µM; call rule not given here
# VIM-2 FRET ctr = inhibits VIM-2 in FRET assay to exclude epi-absorbance artifacts; AID 1857; purified VIM-2, CCF2 FRET substrate hydrolysis; shares compounds with VIM-2 inhibitor; inhibition, % at 5.6 µM; 1,300 tested, 23% active;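 active means inhibition above the mean of all tested compounds plus 3 SD, cut at about 19% in these data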
# TEM-1 counter = selectivity counter-screen for VIM-2 inhibitors: E. coli TEM-1 inhibitors; shares compounds with VIM-2 inhibitor; Purified TEM-1, nitrocefin hydrolysis, epi-absorbance fluorescence; inhibition, % at 5.6 µM; 1,300 tested, 3% active;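 active means inhibition above that campaign's mean inhibition plus 3 SD, cut at about 0.46% in these data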
# VIM-2 confirm 2 = confirmation of P. aeruginosa VIM-2 metallo-beta-lactamase inhibitors; shares compounds with VIM-2 inhibitor; purified VIM-2, nitrocefin hydrolysis, epi-absorbance; inhibition, % at 5.6 µM; 1,300 tested, 96% active; AID 2187;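 active means inhibition of the VIM-2 beta-lactamase enzyme above about 11% from the earlier first-round screen, limit read from the data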
# Hits are given with their value; – = inactive; ? = inconclusive; · = no result shown.
SMILES,PHOSPHO1 block,IMP-1 inh-1,ASAP1 inh,ARFGAP1 inh,VIM-2 inhibitor,Calb FLC,IMP-1 inh-2,VIM-2 FRET ctr,TEM-1 counter,VIM-2 confirm 2
CC(C)Oc1ccc(Cn2c(-c3ccco3)n[nH]c2=S)cc1,–,–,–,–,15.8,–,–,45.0,–,26.7
Fc1ccccc1-c1n[nH]c(=S)n1CC1CCCO1 (configuration not stated),–,–,–,–,35,–,–,61,–,44
Cc1ccc(CSc2ccc3nnc(-c4ccccn4)n3n2)cc1,–,–,–,–,21,–,–,–,–,34
CCc1cc(=O)oc2cc(C)cc(OCC(=O)NCCCN3CCOCC3)c12,–,–,–,–,14,–,–,–,–,22
CCCCNC(=O)C1c2ccccc2OCC(=O)N1C1CC1 (configuration not stated),·,·,–,–,·,·,·,·,·,·
Cc1cc(C)c(C#N)c(Sc2nc(C)c([N+](=O)[O-])c(C)c2C#N)n1,·,·,–,–,·,·,·,·,·,·
CCCN(CCC)CCCNC(=O)c1cc2c(=O)n(C)c3ccccc3c2n1C,–,–,–,–,26,–,–,–,–,30
CS(=O)(=O)N(CC(=O)Nc1ccccc1C(=O)NCc1ccccc1)c1ccc2c(c1)OCCO2,–,–,–,–,–,–,·,·,·,·
O=C(CSc1nnc2scc(-c3ccccc3)n12)N1CCN(Cc2ccccc2)CC1,–,–,–,–,–,–,·,·,·,·
CC(=O)c1cccc(NC(=O)C2Cc3c(-c4ccco4)ccnc3O2)c1 (configuration not stated),·,·,–,–,·,·,·,·,·,·
Cc1ccc(NC(=O)C2c3ccccc3-c3ccccc32)cc1,·,·,–,–,·,·,·,·,·,·
Cn1cc(Cl)c(-c2n[nH]c(=S)n2C2CCCCC2)n1,–,–,–,–,42.3,–,–,60.2,–,42.8
O=C(CN1CCN(CCN2C(=O)c3cccc4cccc(c34)C2=O)CC1)c1ccc(Cl)cc1,–,–,·,·,–,·,·,·,·,·
CCN(CC)CCCNC(=O)c1cc2c(=O)n(C)c3ccccc3c2n1C,–,–,–,–,22,–,–,–,–,30
CCN=C1NC(c2cccc(F)c2)C(C(=O)OC)=C(C)N1Cc1ccccc1C(F)(F)F (configuration not stated),·,·,–,–,·,·,·,·,·,·
Cn1c(=O)c2c(SCc3cccnc3)nc(C3CC3)nc2n(C)c1=O,–,–,–,–,29,–,–,–,–,49
CN(C)CCCNc1nc2cc(-c3ccc(F)cc3)sc2c(=O)n1C,·,·,–,–,·,·,·,·,·,·
CCCCN(CC)CCNC(=O)c1cc2c(C)nc3ccccc3c2o1,–,–,–,–,14,–,–,–,–,17
O=C(OC1CC2CC1[C@H]1CCCCN1C2=O)N1CCN(C(=O)c2ccccc2)CC1 (some centres not stated),·,·,–,–,·,·,·,·,·,·
Cc1cc(O)cc(=O)n1-c1cc(Cl)cc(Cl)c1,·,·,–,–,·,·,·,·,·,·
COC(=O)c1ccc(CSc2ccc3nnc(-c4ccccn4)n3n2)o1,–,–,–,–,21,–,–,–,–,38
COc1ccc(C2OC(CCc3ccccc3)CC3=C2C(=O)OC(C)(C)O3)cc1 (configuration not stated),·,·,–,–,·,·,·,·,·,·
Cc1ccc(-c2csc3n[nH]c(=S)n23)cc1,95,–,–,–,46,–,–,70,–,57
CCOC(=O)c1ccc(Oc2nc(N(C)C)nc(N(C)C)n2)cc1,–,–,–,–,–,–,·,·,·,·
C[C@H](O)[C@@H]1C(=O)N2CCc3c([nH]c4c(-c5ccccc5)cccc34)[C@@H]2C[C@@H]1N(C)C(=O)OCc1ccccc1,·,·,–,–,·,·,·,·,·,·
Cc1ccc(C(c2nnnn2C2CCCCC2)N2CCc3ccccc32)cc1 (configuration not stated),–,–,–,–,–,?,·,·,·,·
Cc1c(C)c2ccc(OCC(=O)Nc3cccnc3)c(C)c2oc1=O,–,–,–,–,12,–,–,–,–,21
